In publication PMC3150598 (Journal of medicinal chemistry, 2011):
One block for each compound: values may come before it.

Columns and labels:
HDAC [1] = conditions: cited from earlier work
[2] = Blood half-life of 1a after i.v. or p.o. administration; assay type: in vivo, C57BL/6 mice; conditions: for dosed compound still present in whole blood: i.v., after initial burst phase
HDACs 1–9 = assay: HDAC assay: biochemical profiling against purified HDAC isoforms
[3] = Biodistribution of 1a after i.v. injection; assay type: in vivo, C57BL/6 mice; conditions: 1 hour and 3 hours after i.v. injection
Summary of the method: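 Six C57BL/6 mice received 241 ± 18 μCi of the 18F-labelled test compound by tail-vein i.v. injection. Groups were killed at 1 h (n=3) and 3 h (n=3) post-injection. Tissues were excised and weighed, and radioactivity was gamma-counted and expressed as %ID/g.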

[4] = tested on: A2780 human ovarian cancer cells; assay: PET-CT of A2780 tumor xenograft before and after competition with cold SAHA; assay type: in vivo, Nu/Nu mice; conditions: after systemic administration
HDAC [5] = conditions: cited from earlier work; remark: listed apart in the source

Structure (SMILES): Nc1ccccc1NC(=O)c1ccc(CNC(=O)OCc2cccnc2)cc1 [5b]
HDAC isoform selectivity (HDAC [1]): selective for HDAC1–3
potency relative to SAHA (fold less potent) (HDAC [1]): 20–70 fold

dosed compound still present in whole blood ([2]; formulation A (60% PEG400, 40% water)): < 1%
dosed compound still present in whole blood ([2]; formulation B (10%DMSO, 90% water)): ~3%
terminal half-life relative to initial t1/2 ([2]; single bolus i.v.): approximately 10 times longer
concentration in cardiac tissue [3]: comparatively low concentrations
tissues with highest concentration [3]: kidney, liver and blood
tissues with lowest concentration [3]: thymus and brain
Structure (SMILES): O=C(CCCCCCC(=O)Nc1ccc([18F])cc1)NO [1a, 18F-suberoylanilide hydroxamic acid]
HDAC potency (HDACs 1–9): low nanomolar potency
accumulation in tumors [4]: accumulate in tumors in a time-dependent manner

Structure (SMILES): O=C(C[18F])NCCCCCC(=O)Nc1ccccc1 [compound 4, 6-([18F]-fluoroacetamide)-1-hexanoicanilide]
metabolism in vivo (HDAC [5]): rapidly metabolized in vivo

Structure (SMILES): O=C(CCCCCCC(=O)Nc1ccc([19F])cc1)NO [1b, N-Hydroxy-N'-(4-fluorophenyl)octanediamide]
potency and selectivity of inhibition of primary HDAC targets compared with SAHA (HDACs 1–9; HDACs 1–3 and 6): virtually indistinguishable from SAHA
HDAC isoforms inhibited (HDACs 1–9; profiled against purified HDACs 1–9): inhibited only HDACs 1–3 and 6
